Test results taken from PMC8448143 (Antimicrobial Agents and Chemotherapy, 2021).
“Also recorded” adds a separate entry of the source. Like-named read-outs stand apart in the source and are kept apart here.

How the values were obtained:
in vitro [1] = conditions: human
[2] = test system: SARS-CoV-2 (2019-nCoV/USA-WA1/2020); experiment: SARS-CoV-2 antiviral assay; type: cell-based; conditions: for EC90: Severe acute respiratory syndrome coronavirus 2, in Homo sapiens, 48 h; for Selectivity index: CC50/EC50
[3] = test system: SARS-CoV-2 (2019-nCoV/USA-WA1/2020); experiment: SARS-CoV-2 antiviral assay; type: cell-based; conditions: for Selectivity index: Huh7.5 cells, CC50/EC50
in vitro [4] = conditions: African green monkey
[5] = test system: SARS-CoV-2 (2019-nCoV/USA-WA1/2020); experiment: SARS-CoV-2 antiviral assay; type: cell-based; conditions: Vero E6 cells; CC50/EC50
[6] = test system: SARS-CoV-2 (2019-nCoV/USA-WA1/2020); experiment: SARS-CoV-2 antiviral assay; type: cell-based; conditions: for Selectivity index: Caco-2 cells, CC50/EC50; for EC50 / EC90: Severe acute respiratory syndrome coronavirus 2, Caco-2, 48 h
in vitro [7] = conditions: human; remark: listed apart in the source
[8] = test system: SARS-CoV-2 (2019-nCoV/USA-WA1/2020); experiment: SARS-CoV-2 antiviral assay; type: cell-based; conditions: for Selectivity index: Calu-3 cells, CC50/EC50
in vitro [9] = conditions: human; remark: listed apart in the source
in vitro [10] = conditions: human; remark: listed apart in the source
[11] = ex vivo; cited from earlier work
SARS-CoV-2 [12] = conditions: human alveolar epithelial (HAE) cells; cited from earlier work
SARS-CoV-2 [13] = conditions: Calu-3 2B4 cells; cited from earlier work
[14] = in vivo, rhesus monkeys; cited from earlier work
[15] = cited from earlier work
human coronavirus 229E = experiment: microbe, parasite or virus in culture; type: cell-based; conditions: MRC5, 72 h
in vitro [16] = experiment: in vitro
[17] = Seven-day oral pharmacokinetics and tolerability in Syrian hamsters; type: in vivo
In short: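 Syrian hamsters in groups of 3 received vehicle or test compound by oral gavage every 12 h for 7 days, at 16.9 or 13.2 mg/kg body weight. Plasma levels of the prodrug and its nucleoside metabolite were followed after dosing. Animals were monitored for adverse clinical signs.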

in vitro [18] = conditions: both, human, plasma
[19] = Severe acute respiratory syndrome coronavirus 2, Huh7.5, 48 h
[20] = Severe acute respiratory syndrome coronavirus 2, Calu-3, 48 h

Row | SMILES | CC50 (in vitro [1]) | EC90 [2] | EC50 [3] | Selectivity index [3] | EC50 [3, 19] | EC90 [3, 19] | CC50 (in vitro [4]) | Selectivity index [5] | Selectivity index [6] | EC50 [6] | EC90 [6] | Selectivity index ([2]; PSC-human lung cells) | CC50 (in vitro [7]) | Selectivity index [8] | EC50 [8, 20] | EC90 [8, 20] | CC50 (in vitro [9]) | CC50 (in vitro [10]) | EC50 (human coronavirus 229E) | EC90 (human coronavirus 229E) | other results
1 | CCCCCCCCCCCCCCCCOCCCOP(=O)(O)OC[C@H]1O[C@@](C#N)(c2ccc3c(N)ncnn23)[C@H](O)[C@@H]1O [HDP-P-RVn, {(2R,3S,4R,5R)-5-(4-aminopyrrolo[2,1-f][1,2, 4]triazin-7-yl)-5-cyano-3,4-dihydroxytetrahydrofuran-2-yl}methyl [3-(hexadecyloxy)propyl] hydrogen phosphate] | > 100000 nM | 940 nM | 190 nM | >526 | < 200 nM | 400 nM | > 100000 nM | >158 | – | – | – | – | – | – | – | – | – | – | – | – | –
2 | N#C[C@@]1(c2ccc3c(N)ncnn23)O[C@H](CO)[C@@H](O)[C@H]1O [RVn, remdesivir nucleoside, reference compound] | > 100000 nM | 2620 nM | – | >312 | 320 nM | 730 nM | > 100000 nM | – | >104 | 960 nM | 1750 nM | >135 | > 100000 nM | >666 | 150 nM | 180 nM | > 100000 nM | > 100000 nM | – | – | –
3 | CCCCCCCCCCCCCCCCCCOCCOP(=O)(O)OC[C@H]1O[C@@](C#N)(c2ccc3c(N)ncnn23)[C@H](O)[C@@H]1O [ODE-P-RVn, {(2R,3S,4R,5R)-5-(4-aminopyrrolo[2,1-f][1,2, 4]triazin-7-yl)-5-cyano-3,4-dihydroxytetrahydrofuran-2-yl}methyl [2-(octadecyloxy)ethyl] hydrogen phosphate] | > 100000 nM | 700 nM | 190 nM | >526 | < 200 nM | 370 nM | > 100000 nM | >333 | >129 | 770 nM | 1250 nM | >454 | 98700 nM | 290 | < 350 nM | 640 nM | > 100000 nM | > 100000 nM | – | – | EC50 ([2]; PSC-human lung cells, […]): 220 nM; EC50 [8]: 340 nM
4 | CCC(CC)COC(=O)[C@H](C)N[P@](=O)(OC[C@H]1O[C@@](C#N)(c2ccc3c(N)ncnn23)[C@H](O)[C@@H]1O)Oc1ccccc1 [RDV, remdesivir, reference compound] | – | 230 nM | – | – | 60 nM | 120 nM | 101000 nM | – | – | 170 nM | 280 nM | – | – | – | 230 nM | 310 nM | – | – | 40 nM | 260 nM | half-life (t1/2) in human plasma [11]: 1.15 h; EC50 (SARS-CoV-2 [12]): 10 nM; EC50 (SARS-CoV-2 [13]): 280 nM; persistence in plasma after intravenous infusion [14]: less than 2 h; persistence in plasma after intravenous infusion ([15]; in vivo, COVID-19 patients): less than 2 h; drop of plasma level after the intravenous infusion stopped ([15]; two patients with COVID-19, 1 h after the infusion stopped): > 90%
5 | CCCCCCCCCCCCCCCCCCOC[C@H](COP(=O)(O)OC[C@H]1O[C@@](C#N)(c2ccc3c(N)ncnn23)[C@H](O)[C@@H]1O)OCc1ccccc1 [ODBG-P-RVn, {(2R,3S,4R,5R)-5-(4-aminopyrrolo[2,1-f][1,2, 4]triazin-7-yl)-5-cyano-3,4-dihydroxytetrahydrofuran-2-yl]methyl [(R)-2-(benzyloxy)-3-(octadecyloxy)propyl] hydrogen phosphate] | – | 260 nM | – | 449 | < 200 nM | 150 nM | 97900 nM | 699 | 295 | 300 nM | 330 nM | 410 | – | 327 | < 350 nM | 330 nM | – | – | 150 nM | 540 nM | CC50 (in vitro [16]): 61500 to 98200 nM; tolerability ([17]; Syrian hamsters, oral gavage every 12 h for 7 days, 16.9 and 13.2 mg/kg): well tolerated; also recorded: well tolerated, and no adverse clinical signs were noted; plasma level of ODBG-P-RVn relative to its EC90 ([17]; Syrian hamsters, oral, at 12 h, days 1 and 7, EC90 in all cell lines studied): above the 90% effective concentration (EC90); also recorded: higher than the EC90; Tmax ([17]; Syrian, hamster, plasma, po): 1 h; half-life (in vitro [18]): > 24 h
